Bioassay records as filed in PubChem.
Compounds with a hit are over-represented: about 2.4% of the library has one in this group of screens.
HGIII-sPLA2 inh: Blocks human group III sPLA2 activity. QFRET BODIPY PC-A2 liposome hydrolysis, fluorescence. inhibition, % at 12.2 µM. 370,000 tested, 0.56% active. AID 743126;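 active = inhibition above mean plus 3 SD of compounds lying within the high and low control bounds, cut at about 19% in these data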;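 also: 0% = median of test compound wells and 100% = no enzyme DMSO wells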
Target sequence (Q9NZ20 whole entry, looked up): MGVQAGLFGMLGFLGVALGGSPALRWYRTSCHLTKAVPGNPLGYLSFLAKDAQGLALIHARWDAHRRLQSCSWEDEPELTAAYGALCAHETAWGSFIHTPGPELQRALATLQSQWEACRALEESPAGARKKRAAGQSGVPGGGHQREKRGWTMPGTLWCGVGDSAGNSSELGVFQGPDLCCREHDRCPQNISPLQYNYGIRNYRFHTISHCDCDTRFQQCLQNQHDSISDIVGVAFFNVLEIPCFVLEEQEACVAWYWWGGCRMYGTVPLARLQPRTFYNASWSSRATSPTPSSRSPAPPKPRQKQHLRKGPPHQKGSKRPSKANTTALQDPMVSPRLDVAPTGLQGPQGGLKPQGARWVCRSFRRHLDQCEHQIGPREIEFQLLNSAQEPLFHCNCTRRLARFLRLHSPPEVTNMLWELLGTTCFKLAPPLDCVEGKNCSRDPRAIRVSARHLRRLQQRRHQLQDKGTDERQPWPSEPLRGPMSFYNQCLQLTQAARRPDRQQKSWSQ
M18AAP inhibitor: blocks P. falciparum M18 aspartyl aminopeptidase; recombinant PfM18AAP, H-Glu-NHMec fluorogenic cleavage; inhibition, % at 7.35 µM; 290,000 tested, 1.2% active; AID 1822;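 active = inhibition above the campaign mean inhibition over all tested compounds plus 3 SD, cut at about 28% in these data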;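 also: 0% = plate median of test compound wells and 100% = 2 mM ZnCl2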
IMP-1 inhibitor: inhibitors of Pseudomonas aeruginosa IMP-1 metallo-beta-lactamase. purified IMP-1, nitrocefin hydrolysis, epi-absorbance fluorescence. inhibition, % at 5.6 µM. 290,000 tested, 0.45% active. AID 1556;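 active = inhibition above the mean plus 3 SD of all compounds in the same screening run, cut at about 4.5% in these data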;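 also: 0% = IMP-1 with DMSO and 100% = DMSO wells lacking enzyme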
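Assay system: purified recombinant IMP-1 beta-lactamase. Input: IMP-1 0.2 nM before substrate addition. Buffer or medium: Zinc- and detergent-supplemented HEPES buffer, pH 7.1. Schedule: 25 °C, 15 min preincubation, 25 min reaction. Signal: Epi-absorbance fluorescence, 480 nm excitation, 530 nm emission. Evaluation: percent inhibition from optical density relative to buffer-blank wells.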
VIM-2 inh: blocks Pseudomonas aeruginosa VIM-2 metallo-beta-lactamase. 290,000 tested, 0.89% active. purified VIM-2, nitrocefin hydrolysis, epi-absorbance fluorescence. inhibition, % at 5.6 µM. AID 1527;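 active = inhibition above the mean of all tested compounds plus 3 SD, cutoff set per screening run, cut at about 7.5% in these data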;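 also: red hydrolysis product quenches plate fluorescence so inhibitors raise well fluorescence; 0% = enzyme with DMSO and 100% = DMSO without enzyme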
sPLA2 confirm: human GIII-sPLA2 inhibition, confirmation. AID 743280. recombinant hGIII-sPLA2, BODIPY PC-A2 QFRET fluorescence. 2,000 tested, 34% active. shares compounds with HGIII-sPLA2 inh. inhibition, % at 12.2 µM;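 active = mean inhibition across triplicates above the hit cutoff set in the earlier primary screen, cut at about 19% in these data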;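 also: 0% = enzyme with DMSO and 100% = DMSO wells lacking enzyme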
535nm interf: counter-screen for HGIII-sPLA2 inhibitors: 535nm fluorescence interference; 2,000 tested, 8.5% active; shares compounds with HGIII-sPLA2 inh; inhibition, % at 12.2 µM; BODIPY FL product fluorescence interference, QFRET; AID 743282;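 active = average inhibition above the solvent-only control mean plus 3 SD, cut at about 6% in these data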;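 also: 0% = DMSO with substrate plus product and 100% = DMSO with substrate alone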
535nm interf DR: counter-screen for HGIII-sPLA2 inhibitors: 535nm fluorescence interference, dose response. shares compounds with HGIII-sPLA2 inh. AID 743455. 240 tested, under 10 active. BODIPY FL product fluorescence interference, cell-free. IC50, µM;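 active = IC50 at or below 10 µM; inactive = IC50 above 10 µM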
Numbers without * were called inactive; x = not tested or not shown; ! = a repeat was not active.

SMILES	HGIII-sPLA2 inh	M18AAP inhibitor	IMP-1 inhibitor	VIM-2 inh	sPLA2 confirm	535nm interf	others
COc1ccc(C(C)C)cc1-c1cccc2nncn12	21*	x	x	x	5	-6
O=S(=O)(NC1CCc2ccccc21)c1ccccc1 (centres undefined)	-6	x	x	x	x	x
COc1ccc(/C=C/C(=O)OCC(=O)c2c(N)n(C)c(=O)n(C)c2=O)cc1	0	-7	-2	-2	x	x
COc1ccc(S(=O)(=O)N2CCC3CC2c2c(-c4ccc(C(F)(F)F)cc4)cccc23)cc1 (centres undefined)	5	x	x	x	x	x
CN1CCN(CC(O)COc2ccc(C(=O)O)cc2)CC1 (centres undefined)	19*	1	-3	2	6	-6
O=C(N/N=C/c1c(O)ccc2ccccc12)c1cccc(C(F)(F)F)c1	43*	5	-4	-4	-11	-5
Cc1cc(C2=CC(=O)C[C@H](c3ccc(F)cc3)C2)ccc1F	12	x	x	x	x	x
CCCNC(=S)N(Cc1ccccc1)Cc1nc2ccccc2c(=O)[nH]1	22*	-2	-3	-3	-2	-11
O=C(NC(=S)NNC(=O)c1ccco1)c1ccccc1	13	9	-3	-2	x	x
COc1ccc(C(=O)Nn2cnnc2)cc1	9	26	0	-2	x	x
CC(=O)Nc1ccc(NC(=O)C(Cc2ccccc2)NC(=O)C2CCC(C)CC2)cc1 (centres undefined)	25*	-14	-1	-1	10	-13
COc1ccccc1C(=O)n1ccc2ccc(-c3ccc4ccn(Cc5ccc(C#N)cc5)c4c3)cc21	0	x	x	x	x	x
COc1ccc(S(=O)(=O)N2CCN(C(=O)c3cc4c(s3)CCC4)CC2)cc1	2	x	x	x	x	x
COC(=O)[C@@]1(Cc2ccc(F)cc2)[C@H]2c3cc(C(=O)N(C)C)n(Cc4ccsc4Br)c3C[C@H]2CN1C(=O)c1ccccc1	-23	x	x	x	x	x
Cc1ccc2c(c1)c1c3n2CCNC3CCC1 (centres undefined)	27*	0	-2	0	32*	-4	535nm interf DR=>122
CCOC(=O)CNS(=O)(=O)c1cc(-c2nn(C)c(=O)c3ccccc23)ccc1C	-3	-2	-4	3	x	x
CC(C)CCC(CCNCc1ccccn1)c1ccc2c(c1)OCO2 (centres undefined)	23*	-3	-4	-3	-25	-26
COCCNCCCOc1ccc(C(C)(C)c2ccccc2)cc1	22*	7	-4	-2	-11	-27
CC1CC(C)C(=NNC(N)=O)C(C(O)CC2CCC(=O)NC2=O)C1 (centres undefined)	17	x	x	x	x	x
Cc1ccc(S(=O)(=O)NC(=O)COc2ccc(Cl)cc2Cl)cc1	-15	-6	-1	-1	x	x
C[N+](C)(C)CCCCCC(=O)/C=N/O	22*	1	-3	-2	4	-5
CC(C)c1c(C(=O)N/N=C/c2ccc3c(c2)OCO3)nnn1-c1nonc1N	-4	3	-4	-1	x	x
COc1cccc(-c2csc(N3CCN(C(=S)Nc4ccccc4)CC3)n2)c1	19*	-15	2	-2	11	-4
CNC(=S)NNC(=O)COc1ccc(C)c(C)c1	28*	22	0	-2	26*	-1
COc1ccccc1NC(=S)NNC(=O)c1cc(C)nn1C	19*	9	-5	-4	22*	-4
SMILES	HGIII-sPLA2 inh	M18AAP inhibitor	IMP-1 inhibitor	VIM-2 inh	sPLA2 confirm	535nm interf	others
C=CCn1c(-c2c[nH]c3ccccc23)n[nH]c1=S	1	11	-6	-4	x	x
COc1ccc(CNC(=O)c2cc3c(=O)[nH]c4ccccc4c3n2C)cc1	4	-2	-3	-3	x	x
CC(C)C(=O)N1CC[C@H]2[C@H](CCCN2Cc2ccc(F)cc2)C1	22*	x	x	x	-4	-9
C=CCN1C(=O)/C(=C\c2ccco2)C(C(=O)OC)=C1C	21*	11	-2	-1	7	-8
C=CCC1c2cccc(C(=O)O)c2C(=O)N1c1cccc(OC)c1 (centres undefined)	1	-1	-4	4	x	x
Oc1c(C=C2N=c3ccccc3=N2)sc(=S)n1C1CCCCC1	20*!	7	2	1	-5	-1
O=C(COc1cc2oc(=O)c3c(c2cc1Cl)CCC3)NCC1CCC(C(=O)O)CC1 (centres undefined)	-1	0	-2	5	x	x
Cc1nnsc1C(=O)N/N=C/c1ccc2ccccc2c1O	38*	2	-2	-3	21*	2
C(=NOCCc1ccccc1)c1cccnc1	20*	x	x	x	-4	-5
CCOc1ccc2[nH]c3c(NCCN(CC)CC)ncnc3c2c1	20*	2	-2	-1	2	-16
Cc1cccc(NC(=S)NNC(=O)c2nn(C)cc2Cl)c1	37*	12	-2	-1	43*	1	535nm interf DR=>122
Clc1ccc(/C=N/Nc2ncnc3nc[nH]c23)cc1	2	0	-6	5	x	x
O=C(NC(=S)NNC(=O)c1ccccc1O)c1ccc([N+](=O)[O-])cc1	39*	30*	-4	-1	29*	1	535nm interf DR=>122
Cc1ccc(C)c(N2CCN(C(=O)c3ccc4nc(-c5ccco5)c(-c5ccco5)nc4c3)CC2)c1	20*	10	0	-2	6	-23
O=C(CSc1nc2[nH]ncc2c(=O)[nH]1)NCc1ccc(F)cc1	96*	5	-3	0	5	-4
O=C(Nc1cccn(Cc2cccc(F)c2)c1=O)NC1CCCCC1	-1	1	-3	-3	x	x
COC(=O)[C@]12C[C@H](CC(=O)NCc3cccs3)C(=O)N(Cc3ccc(Cl)cc3Cl)C1=C[C@H](COCc1ccccc1)O[C@@H]2C	-16	x	x	x	x	x
COc1ccc(C(=O)N/N=C\c2coc3ccccc3c2=O)cc1	0	20	-2	-4	x	x
CCCCOc1ccccc1C(=O)NNC(=S)NC(=O)c1ccccc1[N+](=O)[O-]	43*	3	-3	-4	48*	-7	535nm interf DR=>122
COc1cccc(CN(C)Cc2c(O)ccc3ccccc23)c1	-9	27	0	-4	x	x
CCOC(=O)CC(=O)CSc1nc(-c2cccnc2)cc(C)c1C#N	-1	4	-3	-1	x	x
O=[N+]([O-])c1cc2c(c([N+](=O)[O-])c1)Nc1ccccc1O2	21*	x	x	x	45*	12*
COc1cccc2sc(NNC(=O)COc3ccccc3)nc12	23*	21	-4	-3	16	-3
CCn1c(S(=O)(=O)O)nc2ccccc21	20*	-8	-2	-2	0	-3
CC(=O)N1CCC2(CC1)C(C#N)=C(N)Oc1n[nH]c(CSc3ccc(C)cc3)c12	0	13	-5	-1	x	x
COc1ccccc1/C=C/c1nc(S(=O)(=O)c2ccccc2)c(NCCN(C)C)o1	1	-8	1	1	x	x
Cn1c(SCC(=O)NC2CCCCC2)nnc1C(F)(F)F	6	x	x	x	x	x
CN1CCCCC(NC(=O)CCCl)C1=O (centres undefined)	14	x	x	x	x	x
O=C1CN(C(=O)c2cc([N+](=O)[O-])ccc2Cl)C(c2ccccc2)c2cc(F)ccc2N1 (centres undefined)	31*	3	-1	0	6	-7
